Bioassay records deposited in PubChem BioAssay by several laboratories.
Hits are enriched below; roughly 1.8% of the tested compounds scored in any of these assays.
Runt-SMMHC FRET – inhibitors of RUNX1 Runt–CBFb-SMMHC binding, primary screen, biochemical, FRET, Cerulean-Runt, Venus-CBFb-SMMHC, uHTS. Runt-related transcription factor 1 (Homo sapiens) + Core-binding factor subunit beta …. inhibition, % at 20 µM. Cerulean-Runt/Venus-CBFb-SMMHC FRET ratio 530/480, 1 h. AID 1434, 2008. 0.74% of 220,000 active;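 active = mean inhibition across duplicate retests at 20 µM reaching about 50%, limit read from the data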;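 note: 0% = DMSO wells and 100% = wells with excess untagged CBFb-SMMHC; inhibitors lower the FRET ratio by blocking Runt binding to CBFb-SMMHC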
Hck Nef HTS – inhibitors of Nef-activated human Hck kinase, primary screen, biochemical, Z-Lyte FRET, 384-well, Hck-YEEI; Tyrosine-protein kinase HCK (Homo sapiens), P08631; Recombinant Hck-YEEI plus Nef, Z-Lyte FRET kinase assay; inhibition, % at 20 µM; 0.68% of 220,000 active; AID 463187, 2010;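 active = Hck-Nef kinase inhibition above about 50%, limit read from the data; inactive = inhibition below that limit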;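 note: 0% = DMSO with Hck plus Nef and 100% = Hck alone without Nef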
Target sequence (P08631 whole entry, looked up): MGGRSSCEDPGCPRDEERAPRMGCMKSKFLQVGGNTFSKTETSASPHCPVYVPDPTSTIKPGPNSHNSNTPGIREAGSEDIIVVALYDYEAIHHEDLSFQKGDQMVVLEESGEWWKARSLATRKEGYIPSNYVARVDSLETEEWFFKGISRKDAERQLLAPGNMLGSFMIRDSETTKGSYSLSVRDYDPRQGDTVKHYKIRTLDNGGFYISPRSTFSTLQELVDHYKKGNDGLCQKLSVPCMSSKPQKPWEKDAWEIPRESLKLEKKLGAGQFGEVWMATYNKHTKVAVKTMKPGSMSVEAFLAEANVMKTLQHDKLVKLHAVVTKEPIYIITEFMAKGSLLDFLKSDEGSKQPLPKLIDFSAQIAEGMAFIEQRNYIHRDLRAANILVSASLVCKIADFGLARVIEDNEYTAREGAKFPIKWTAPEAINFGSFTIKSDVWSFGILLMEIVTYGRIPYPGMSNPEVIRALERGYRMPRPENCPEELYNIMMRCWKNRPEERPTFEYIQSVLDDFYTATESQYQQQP
Runt-CBFb FRET – inhibitors of RUNX1 Runt–CBFb binding, primary screen, biochemical, FRET, Cerulean-Runt, Venus-CBFb, uHTS | Cerulean-Runt/Venus-CBFb FRET ratio 530/480, 1 h | inhibition, % at 20 µM | 0.46% of 220,000 active | AID 1496, 2009;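 active = inhibition over about 50% at 20 µM in the single-dose screen, limit read from the data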;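 note: 0% = DMSO wells and 100% = excess unlabeled CBFb competitor control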
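Buffer or medium: Tris pH 7.5 buffer with BSA. Assay system: Cerulean-labeled Runt domain protein. Amount: each fluorescent fusion protein 100 nM. Read-out basis: loss of energy transfer signal. Incubation: 1 h compound exposure, room temperature. Probe or stimulus: Venus-CBFb binding partner, 100 nM. Detection: FRET, excitation 422 nm, emission at 530 and 480 nm.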
RanGTP-Imp inh – inhibitors of RanGTP-importin-beta interaction, primary screen, biochemical, FRET, CFP-Ran, YFP-importin-beta, homogeneous; Ran GTPase (GTP-bound) - importin-beta complex; cell-free CFP-Ran/YFP-importin-beta FRET ratio; inhibition, % (no concentration beside the values); 1.1% of 300,000 active; AID 2216, 2009;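 active = more than half of the replicate wells show a fall in the fluorescence ratio signal beyond about 16%, limit read from the data, passing the limit was not always enough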;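 note: 0% = DMSO wells and 100% = Ran loaded with GDP instead of GTP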
Starred values were filed as active, the others as inactive.

For Cc1cccn2c(=O)c3cc(C(=O)NCCCN4CCOCC4)n(C)c3nc12 the results were Runt-SMMHC FRET 3 and Runt-CBFb FRET 0.
For CC(Nc1nc(N2CCNCC2)nc2ccccc12)c1ccccc1 (configuration not stated) the results were Runt-SMMHC FRET 0, Hck Nef HTS 18, Runt-CBFb FRET 2 and RanGTP-Imp inh 9.
CCc1c(C)c(C#N)c2nc3ccccc3n2c1NCc1ccco1 was read as Runt-SMMHC FRET 72*, Hck Nef HTS 6, Runt-CBFb FRET 21 and RanGTP-Imp inh inconclusive.
Screening Cc1cc(C)n2nc(CC(=O)NNC(=O)c3ccccc3Cl)nc2n1 returned RanGTP-Imp inh 0.
`O=C(NC(Cc1ccccc1)C(=O)O)/C(=C\c1ccc(Br)cc1)NC(=O)c1ccc(Br)o1` (configuration not stated) gave RanGTP-Imp inh 12.
CCN1CCN(CCCNC(=O)CCC(=O)N2CCOc3ccc(Cl)cc32)CC1 was read as RanGTP-Imp inh 0.
Cc1ccc(C(=O)C(C)OC(=O)CCN=C2NS(=O)(=O)c3ccccc32)cc1 (configuration not stated) was read as RanGTP-Imp inh 5.
For CCn1nc(NC(=O)C(C)C)c2cc3cccc(C)c3nc21 the results were RanGTP-Imp inh 48*.
`Cc1ccc2nc3c(cc(C(=O)NCc4ccco4)c(=N)n3C3CCCC3)c(=O)n2c1` gave RanGTP-Imp inh 187*.
For CC(C)N1CCc2c(sc(NC(=O)c3ccc(S(=O)(=O)N4CCCCC4C)cc3)c2C(N)=O)C1 (configuration not stated) the results were RanGTP-Imp inh 107*.
COc1ccc(CN(Cc2cccnc2)S(=O)(=O)c2ccc(-n3cnnn3)c(OC)c2)cc1 was read as RanGTP-Imp inh 1.
COc1ccc(/C=C2\CCc3c2nc2ccccc2c3C(=O)O)cc1OC was read as Runt-SMMHC FRET 82, Hck Nef HTS -211, Runt-CBFb FRET 10 and RanGTP-Imp inh -26.
`CCCCCCCCCCCCCCCC[n+]1ccc(/C=N/O)cc1` gave Runt-SMMHC FRET 0, Hck Nef HTS 112* and Runt-CBFb FRET -6.
CC(=O)N(c1ccc2oc(=O)sc2c1)S(=O)(=O)c1ccc(C(=O)O)cc1 was read as RanGTP-Imp inh 1.
O=C(CCCc1ccccc1)Nc1nccs1 was read as RanGTP-Imp inh -2.
`O=[N+]([O-])c1cc(Cc2ccccc2)cc(C=Nc2ccc(N3CCOCC3)cc2)c1O` gave Runt-SMMHC FRET -25, Hck Nef HTS 31, Runt-CBFb FRET -17 and RanGTP-Imp inh -4.
Screening CCCn1c(C)cc(C(=O)COC(=O)c2nccnc2N)c1C returned Runt-SMMHC FRET 7, Hck Nef HTS 27, Runt-CBFb FRET 11 and RanGTP-Imp inh 25*.
`CCCn1c(=N)c(C(=O)NC2CCCC2)cc2c(=O)n3cccc(C)c3nc21` gave Runt-SMMHC FRET 83*, Hck Nef HTS 187*, Runt-CBFb FRET 5 and RanGTP-Imp inh 198*.
CCn1cc(C2C(C(=O)Nc3ccc(Br)cn3)=C(C)NC3=C2C(=O)CCC3)c(C)n1 (configuration not stated) was read as Runt-SMMHC FRET 74*, Hck Nef HTS 23, Runt-CBFb FRET 30 and RanGTP-Imp inh 3.
For Cn1c2ccccc2c(=O)c2ccc(C#CC3(N)CCCCC3)cc21 the results were RanGTP-Imp inh 163*.
`O=C(O)CCC(=O)c1cccc2ccccc12` gave Runt-SMMHC FRET 4, Hck Nef HTS 7, Runt-CBFb FRET -1 and RanGTP-Imp inh 0.
`N#Cc1ccccc1CSCCNC(=O)Cc1c(F)cccc1Cl` gave RanGTP-Imp inh 3.
Screening COC(=O)c1c(NC(=O)CCCC(=O)O)sc(C)c1C returned Runt-SMMHC FRET -1, Hck Nef HTS -2, Runt-CBFb FRET 0 and RanGTP-Imp inh -2.
`COc1ccc(-c2cc3ccc(O)cc3oc2=O)cc1` gave RanGTP-Imp inh 128*.
Cc1ccc(NC2=CC(=O)CC(C)(C)C2)cc1F was read as RanGTP-Imp inh 5.
`Cc1cccn2c(=O)c(/C=C(\C#N)C(=O)NC3CCS(=O)(=O)C3)c(N3CC(C)OC(C)C3)nc12` (configuration not stated) gave Runt-SMMHC FRET 103*, Hck Nef HTS 3, Runt-CBFb FRET 12 and RanGTP-Imp inh inconclusive.
`COc1ccc2nccnc2c1[N+](=O)[O-]` gave Runt-SMMHC FRET 0, Hck Nef HTS 7, Runt-CBFb FRET -1 and RanGTP-Imp inh 1.
CC(Sc1nc2ccccc2c(=O)n1C)C(=O)N(C)C1CCCCC1 (configuration not stated) was read as RanGTP-Imp inh 1.
`Fc1ccc(NC(=S)NCc2cccnc2)cc1` gave Runt-SMMHC FRET -5, Hck Nef HTS -10, Runt-CBFb FRET 0 and RanGTP-Imp inh 93*.
For CCOC(=O)CN1C(=O)S/C(=C\c2ccc(-c3cccc(C(=O)O)c3C)o2)C1=O the results were RanGTP-Imp inh 8.
`Cc1ccc(C23CC4CC(CC(CC(=O)N5CCOCC5)(C4)C2)C3)cc1` gave Runt-SMMHC FRET -15, Hck Nef HTS -1, Runt-CBFb FRET -4 and RanGTP-Imp inh 25*.
Screening COc1ccc(C2=C/C(=C\c3cccc(OC(C)=O)c3)C(=O)O2)cc1 returned Runt-SMMHC FRET 39, Hck Nef HTS 1, Runt-CBFb FRET -36 and RanGTP-Imp inh 43*.
Screening CCN1CCN(C2=CC3=CC(=C(C#N)C#N)CCC3CC2)CC1 (configuration not stated) returned Runt-SMMHC FRET 86*, Hck Nef HTS 0 and Runt-CBFb FRET -115.
For COc1ccc(-c2cc(C(F)F)n3ncc(C(=O)NCC4CCCO4)c3n2)cc1 (configuration not stated) the results were Runt-SMMHC FRET 62*, Hck Nef HTS 1, Runt-CBFb FRET 18 and RanGTP-Imp inh 58*.
`O=C(Nc1ccccc1C(=O)N1CCCCCC1)c1cccc([N+](=O)[O-])c1` gave RanGTP-Imp inh 3.
For CCOc1ccc(CNC(=O)CCC(=O)N2Cc3ccccc3Oc3ncccc32)cc1 the results were RanGTP-Imp inh 0.
For COc1ccc(Cl)cc1S(=O)(=O)N1CCC(C(=O)NCc2ccccn2)CC1 the results were RanGTP-Imp inh 1.
`COc1ccc(-n2c(C)cc(/C=C3\SC(=O)NC3=O)c2C)cc1` gave RanGTP-Imp inh 0.
Screening Cc1ccc(-c2nc3cnccn3c2Nc2c(C)cccc2C)o1 returned Runt-SMMHC FRET -47, Hck Nef HTS 4, Runt-CBFb FRET -3 and RanGTP-Imp inh 47*.
